# Measurements of several laboratories.
SMILES,test,test system,setting,endpoint,value
COc1ccc(NC(=O)N2CCCCN3[C@H](CN(C)C)[C@H](c4ccc(C#Cc5ccccc5)cc4)[C@@H]3C2)cc1,,"mouse, plasma",intravenous,Vd,29 L/kg
Cc1nc([C@@](C)(CC2CC2)NC(=O)c2cc(OCC(F)(F)F)c(C3CC3)cn2)no1,,"C57BL/6 mouse, plasma",intravenous,Vd,4 L/kg
CCN(CC)CCCC[C@H](NC(=O)[C@H](CC(C)C)NC(=O)[C@H](C)NC(=O)[C@H](Cc1ccccc1)NC(=O)c1ccc(C(C)(C)C)cc1)C(=O)N[C@@H](CO)C(=O)OC,,"male Swiss mouse, blood","intravenous, 3 mg/kg",Vd,0.19 L/kg
N=C(N)NCCC[C@@H](NC(=O)[C@@H](N)Cc1ccccc1)C(=O)N[C@@H](Cc1ccccc1)C(=O)N[C@@H](CCCCN)C(N)=O,,"human, plasma","subcutaneous, 25 mg, multiple doses, once daily, patients",half-life,4 h
Cc1nonc1Cn1nnc2c(N3CC[C@H](O)C3)nc(C(C)(C)C)nc21,,"C57BL/6 mouse, plasma",intravenous,Vd,4.1 L/kg
Nc1ncnc2c1ncn2[C@@H]1O[C@@H]2COP(=O)([S-])O[C@@H]3[C@H](O)[C@@H](COP([O-])(=S)O[C@H]2[C@H]1O)O[C@H]3n1cnc2c(N)ncnc21.[Na+].[Na+] (some centres unmarked),"chemical stability, HPLC","bovine, serum",,half-life,67 h
COc1cc(C(=O)NC2CCN(C)CC2)c(F)cc1Nc1ncc(C(F)(F)F)c(Oc2cccc3c2C(=O)N(C)C3)n1,,"human, plasma","oral, 25 mg, multiple doses, once daily, patients",half-life,27.9 h
C=CCNc1c(O)cc2c(O)c1C[C@@H](C)C[C@H](OC)[C@H](O)[C@@H](C)/C=C(\C)[C@H](OC(N)=O)[C@@H](OC)/C=C\C=C(/C)C(=O)N2,,"human, plasma","intravenous, 400 mg/m², patients, infusion",half-life,2.27 h
CC(=C/C=C/C(C)=C/C(=O)O)/C=C1\CCCc2ccccc21,,"human, plasma","oral, 10 mg, single dose, fasted, healthy volunteers",half-life,5.76 h
CCCCCCCC(=O)NC[C@H](NC(=O)[C@H](CO)NC(=O)CN)C(=O)N[C@@H](Cc1ccccc1)C(=O)N[C@@H](CC(C)C)C(=O)N[C@@H](CO)C(=O)N1CCC[C@H]1C(=O)N[C@@H](CCC(=O)O)C(=O)O,chemical stability,PBS,"1 mM, 24 h, pH 7.4",compound remaining,100%
CN[C@H](CC(C)C)C(=O)N[C@H]1C(=O)N[C@@H](CC(N)=O)C(=O)N[C@H]2C(=O)NC3C(=O)N[C@H](C(=O)N[C@H](C(=O)NCCC[N+](C)(C)C)c4cc(O)cc(O)c4-c4cc3ccc4O)[C@H](O)c3ccc(c(Cl)c3)Oc3cc2cc(c3OC2OC(CO)C(O)[C@H](O)[C@@H]2O[C@H]2CC(C)(NCc3ccc(-c4ccc(Cl)cc4)cc3)[C@H](O)[C@H](C)O2)Oc2ccc(cc2Cl)[C@H]1O (some centres unmarked),,"mouse, plasma","intravenous, 10 mg/kg",Vd,1.25 L/kg
